Legend:
Splenocyte [1] = assay: Immunosuppressive activity against concanavalin A-induced BALB/c mouse splenocytes assessed as inhibition of [3H]thymidine incorporation at 30 uM by liquid scintillation counting; assay type: functional
Splenocyte [2] = assay: Immunosuppressive activity against concanavalin A-induced BALB/c mouse splenocytes assessed as inhibition of [3H]thymidine incorporation at 1 uM by liquid scintillation counting; assay type: functional
[3] = Immunosuppressive activity in BALB/c mouse splenocytes assessed as inhibition of concanavalin A-induced cell proliferation at 30 uM after 48 hrs by MTT assay; assay type: functional; settings: Splenocyte
In short: (§1)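 Spleen cells (5 × 10⁵) from male BALB/c mice aged 6–8 weeks, erythrocytes lysed, stimulated with ConA 5 μg/mL in RPMI-1640/10% FBS. Compounds diluted from DMSO stock. ConA-stimulated cells used as control. Proliferation read by MTT added 4 h before end of culture, SDS/DMF lysis for 6 h, absorbance at 570 nm.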

T-cell [4] = assay: Immunosuppressive activity against concanavalin A-induced BALB/c mouse splenocytes assessed as T-cells activation at 1 uM after 24 hrs by FACS assay; assay type: functional
In short: (§2)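 Male BALB/c splenocytes (6–8 weeks), 5 × 10⁵, stimulated with ConA 5 μg/mL, with or without compound. After 24 h, cells washed twice in cold PBS and stained with CD25-FITC and CD4-APC for 30 min at 4 °C. Washed again and analysed by flow cytometry as the CD4+CD25+/CD4+ percentage.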

[5] = Immunosuppressive activity in BALB/c mouse splenocytes assessed as inhibition of concanavalin A-induced cell proliferation at 10 uM after 48 hrs by MTT assay; assay type: functional; settings: Splenocyte; in short: as §1
[6] = Immunosuppressive activity in BALB/c mouse splenocytes assessed as inhibition of concanavalin A-induced cell proliferation at 100 uM after 48 hrs by MTT assay; assay type: functional; settings: Splenocyte; in short: as §1
T-cell [7] = assay: Immunosuppressive activity against concanavalin A-induced BALB/c mouse splenocytes assessed as T-cells activation at 3 uM after 24 hrs by FACS assay; assay type: functional; in short: as §2
Splenocyte [8] = assay: Immunosuppressive activity against concanavalin A-induced BALB/c mouse splenocytes assessed as inhibition of [3H]thymidine incorporation at 10 uM by liquid scintillation counting; assay type: functional
T-cell [9] = assay: Immunosuppressive activity against concanavalin A-induced BALB/c mouse splenocytes assessed as T-cells activation at 30 uM after 24 hrs by FACS assay; assay type: functional; in short: as §2
[10] = Cytotoxicity against BALB/c mouse splenocytes at 10 uM after 48 hrs by MTT assay; assay type: cell-based, Splenocyte; settings: read-out: INH
In short: (§3)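 BALB/c spleen single-cell suspension, erythrocytes depleted with Tris-buffered NH4Cl (0.155 M NH4Cl, 16.5 mM Tris, pH 7.2). Cells cultured in RPMI-1640 with 10% FBS and compound diluted from DMSO stock (0.1% DMSO in control). Medium-alone cells served as control. MTT (5 mg/mL) added 4 h before end of culture, then SDS/DMF lysis buffer (pH 7.2) for 6 h. Absorbance read at 570 nm and growth inhibition % calculated.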

[11] = Cytotoxicity against BALB/c mouse splenocytes at 30 uM after 48 hrs by MTT assay; assay type: cell-based, Splenocyte; settings: read-out: INH; in short: as §3
[12] = Cytotoxicity against BALB/c mouse splenocytes at 100 uM after 48 hrs by MTT assay; assay type: cell-based, Splenocyte; settings: read-out: INH; in short: as §3
T-cell [13] = assay: Immunosuppressive activity against concanavalin A-induced BALB/c mouse splenocytes assessed as T-cells activation at 10 uM after 24 hrs by FACS assay; assay type: functional; in short: as §2
[14] = Immunosuppressive activity in BALB/c mouse splenocytes assessed as inhibition of concanavalin A-induced cell proliferation at 1 uM after 48 hrs by MTT assay; assay type: functional; settings: Splenocyte; in short: as §1

With `COc1cc(OC)c2c(OC(=O)c3ccccc3Cl)ccnc2c1` the inhibition at 30 µM (Splenocyte [1]) was 52%, the inhibition at 1 µM (Splenocyte [2]) was 4.3% and the inhibition at 30 µM [3] was 73.7%. It also gave an Activity (T-cell [4]) of 95.63%, an inhibition at 10 µM [5] of 46.1% and an inhibition at 100 µM [6] of 89.8%. It also gave an Activity (T-cell [7]) of 92.8%, an inhibition at 10 µM (Splenocyte [8]) of 37.9% and an Activity (T-cell [9]) of 90.86%. For the same compound, the cytotoxicity at 48 h, 10 µM [10] was 2.9%, the cytotoxicity at 48 h, 30 µM [11] was 6.6% and the cytotoxicity at 48 h, 100 µM [12] was 39.8%. The Activity (T-cell [13]) was 93.1%.

For `COc1cc(OC)c2c(OC(=O)c3ccccc3C)ccnc2c1`, the inhibition at 30 µM (Splenocyte [1]) was 94.6%, the inhibition at 1 µM (Splenocyte [2]) was 2.2% and the inhibition at 30 µM [3] was 91.4%. For the same compound, the Activity (T-cell [4]) was 93.81%, the inhibition at 10 µM [5] was 70.3% and the inhibition at 100 µM [6] was 92.2%. For the same compound, the Activity (T-cell [7]) was 92.54%, the inhibition at 10 µM (Splenocyte [8]) was 55.4% and the Activity (T-cell [9]) was 75.65%. It also gave a cytotoxicity at 48 h, 10 µM [10] of 9.4%, a cytotoxicity at 48 h, 30 µM [11] of 53.9% and a cytotoxicity at 48 h, 100 µM [12] of 64%. The Activity (T-cell [13]) was 85.45%.

Compound `COc1cc(OC)c2c(OC(=O)c3ccccc3[N+](=O)[O-])ccnc2c1` has an inhibition at 30 µM (Splenocyte [1]) of 64.6%, an inhibition at 1 µM (Splenocyte [2]) of 10.2% and an inhibition at 30 µM [3] of 75.2%. For the same compound, the Activity (T-cell [4]) was 94.79%, the inhibition at 10 µM [5] was 38.6% and the inhibition at 100 µM [6] was 90.5%. The Activity (T-cell [7]) was 94.01%, the inhibition at 10 µM (Splenocyte [8]) was 21.1% and the Activity (T-cell [9]) was 86.19%. For the same compound, the cytotoxicity at 48 h, 10 µM [10] was 10.7%, the cytotoxicity at 48 h, 30 µM [11] was 32% and the cytotoxicity at 48 h, 100 µM [12] was 33.4%. For the same compound, the Activity (T-cell [13]) was 92.75%.

Work on `COc1cc(OC)c2c(OS(=O)(=O)c3ccc(C)cc3)ccnc2c1` yielded an inhibition at 30 µM (Splenocyte [1]) of 98.9%, an inhibition at 1 µM (Splenocyte [2]) of 12.9% and an inhibition at 30 µM [3] of 94.7%. It also gave an Activity (T-cell [4]) of 85.74%, an inhibition at 10 µM [5] of 82.3% and an inhibition at 100 µM [6] of 94.2%. For the same compound, the Activity (T-cell [7]) was 81.66%, the inhibition at 10 µM (Splenocyte [8]) was 87.7% and the Activity (T-cell [9]) was 13.7%. It also gave a cytotoxicity at 48 h, 10 µM [10] of 6.2%, a cytotoxicity at 48 h, 30 µM [11] of 5.4% and a cytotoxicity at 48 h, 100 µM [12] of 13.2%. It also gave an Activity (T-cell [13]) of 68.39%.

For `COc1cc(OC)c2c(OC(=O)c3ccccc3Br)ccnc2c1`, the inhibition at 30 µM (Splenocyte [1]) was 85.4%, the inhibition at 1 µM (Splenocyte [2]) was 4.8% and the inhibition at 30 µM [3] was 85.7%. For the same compound, the Activity (T-cell [4]) was 94.92%, the inhibition at 10 µM [5] was 51.2% and the inhibition at 100 µM [6] was 93.3%. It also gave an Activity (T-cell [7]) of 93.23%, an inhibition at 10 µM (Splenocyte [8]) of 42% and an Activity (T-cell [9]) of 86.21%. It also gave a cytotoxicity at 48 h, 10 µM [10] of 9.8%, a cytotoxicity at 48 h, 30 µM [11] of 22.5% and a cytotoxicity at 48 h, 100 µM [12] of 29.2%. The Activity (T-cell [13]) was 93.63%.

`C/C=C/C[C@@H](C)[C@@H](O)[C@H]1C(=O)N[C@@H](CC)C(=O)N(C)CC(=O)N(C)[C@@H](CC(C)C)C(=O)N[C@@H](C(C)C)C(=O)N(C)[C@@H](CC(C)C)C(=O)N[C@@H](C)C(=O)N[C@H](C)C(=O)N(C)[C@@H](CC(C)C)C(=O)N(C)[C@@H](CC(C)C)C(=O)N(C)[C@@H](C(C)C)C(=O)N1C` [CYCLOSPORINE] showed an inhibition at 1 µM [14] of 86.4% and an Activity (T-cell [4]) of 35.14%.

`COc1cc(OC)c2c(OC(=O)c3c(Cl)cccc3Cl)ccnc2c1` showed an inhibition at 30 µM (Splenocyte [1]) of 99.2%, an inhibition at 1 µM (Splenocyte [2]) of 34.7% and an inhibition at 30 µM [3] of 94.6%. For the same compound, the Activity (T-cell [4]) was 92.96%, the inhibition at 10 µM [5] was 94% and the inhibition at 100 µM [6] was 94.3%. The Activity (T-cell [7]) was 88.8%, the inhibition at 10 µM (Splenocyte [8]) was 97.8% and the Activity (T-cell [9]) was 19.41%. For the same compound, the cytotoxicity at 48 h, 10 µM [10] was 10.9%, the cytotoxicity at 48 h, 30 µM [11] was 52.7% and the cytotoxicity at 48 h, 100 µM [12] was 83.4%. For the same compound, the Activity (T-cell [13]) was 59.64%.

`COc1cc(OC)c2c(OC(=O)c3ccccc3I)ccnc2c1` gave an inhibition at 30 µM (Splenocyte [1]) of 87.1%, an inhibition at 1 µM (Splenocyte [2]) of 8.2% and an inhibition at 30 µM [3] of 90.6%. The Activity (T-cell [4]) was 93.1%, the inhibition at 10 µM [5] was 63% and the inhibition at 100 µM [6] was 93%. It also gave an Activity (T-cell [7]) of 91.87%, an inhibition at 10 µM (Splenocyte [8]) of 47.5% and an Activity (T-cell [9]) of 83.23%. It also gave a cytotoxicity at 48 h, 10 µM [10] of 14.3%, a cytotoxicity at 48 h, 30 µM [11] of 26.5% and a cytotoxicity at 48 h, 100 µM [12] of 54.7%. It also gave an Activity (T-cell [13]) of 90.04%.

Compound `COc1cc(OC)c2c(OC(=O)c3cc(Br)cc(Br)c3)ccnc2c1` has an inhibition at 30 µM [3] of 10%, an inhibition at 10 µM [5] of 6.4% and an inhibition at 100 µM [6] of 12.1%. It also gave a cytotoxicity at 48 h, 10 µM [10] of 5.5%, a cytotoxicity at 48 h, 30 µM [11] of 9.4% and a cytotoxicity at 48 h, 100 µM [12] of 6.3%.

With `COc1cc(OC)c2c(OC(=O)c3cccc(I)c3)ccnc2c1` the inhibition at 30 µM [3] was 50.5%, the inhibition at 10 µM [5] was 24.7% and the inhibition at 100 µM [6] was 85.2%. For the same compound, the cytotoxicity at 48 h, 10 µM [10] was 3%, the cytotoxicity at 48 h, 30 µM [11] was 5.6% and the cytotoxicity at 48 h, 100 µM [12] was 11.6%.

Reference: ChEMBL document CHEMBL1154117, “Synthesis and evaluation of a novel series of quinoline derivatives with immunosuppressive activity” (Bioorg Med Chem, 2009)
